Experimental data published in ChEMBL document CHEMBL2346496, “Discovery of new benzothiazole-based inhibitors of breakpoint cluster region-Abelson kinase including the T315I mutant” (J Med Chem, 2013).
≈ marks a conversion by molar mass, not a printed value. Values belong to the molecule of their own block, whether it stands above or below them.

Tests used:
[1] = target: Tyrosine-protein kinase ABL1 (Homo sapiens, UniProt P00519, T315I); assay: Inhibition of breakpoint cluster region-Abelson tyrosine kinase T315I mutant (unknown origin) using [gamma-33P]ATP as substrate by radiometric kinase assay
cells [2] = details: Mus musculus, BaF3, 48 h
cells [3] = details: Mus musculus, BaF3, 48 h; remark: listed apart in the source
[4] = target: Aurora kinase B (Homo sapiens) (UniProt Q96GD4); assay: Inhibition of AURKB (unknown origin) at 1 uM relative to control; values are per cent of control
[5] = target: Dual specificity mitogen-activated protein kinase kinase 1 (Homo sapiens) (UniProt Q02750); assay: Inhibition of MEK1 (unknown origin) at 1 uM relative to control; values are per cent of control
[6] = target: Mitogen-activated protein kinase 8 (Homo sapiens) (UniProt P45983); assay: Inhibition of JNK1 (unknown origin) at 1 uM relative to control; values are per cent of control
[7] = target: Mitogen-activated protein kinase 3 (Homo sapiens) (UniProt P27361); assay: Inhibition of ERK1 (unknown origin) at 1 uM relative to control; values are per cent of control
[8] = target: RAC-alpha serine/threonine-protein kinase (Homo sapiens) (UniProt P31749); assay: Inhibition of AKT1 (unknown origin) at 1 uM relative to control; values are per cent of control
Homo sapiens [9] = organism: Homo sapiens; assay: Inhibition of phosphorylated breakpoint cluster region-Abelson tyrosine kinase (unknown origin) at 1 uM relative to control; values are per cent of control
[10] = target: Serine/threonine-protein kinase pim-1 (Homo sapiens) (UniProt P11309); assay: Inhibition of PIM1 (unknown origin) at 1 uM relative to control; values are per cent of control
[11] = target: Platelet-derived growth factor receptor alpha (Homo sapiens) (UniProt P16234); assay: Inhibition of PDGFRA (unknown origin) at 1 uM relative to control; values are per cent of control
[12] = target: Tyrosine-protein kinase JAK2 (Homo sapiens) (UniProt O60674); assay: Inhibition of JAK2 (unknown origin) at 1 uM relative to control; values are per cent of control
[13] = tested on: Tyrosine-protein kinase ABL1 (Homo sapiens), P00519 [E255K]; assay: Inhibition of phosphorylated breakpoint cluster region-Abelson tyrosine kinase E255K mutant (unknown origin) at 1 uM relative to control; values are per cent of control
[14] = target: Insulin-like growth factor 1 receptor (Homo sapiens) (UniProt P08069); assay: Inhibition of IGF1R (unknown origin) at 1 uM relative to control; values are per cent of control
[15] = target: Vascular endothelial growth factor receptor 2 (Homo sapiens) (UniProt P35968); assay: Inhibition of VEGFR2 (unknown origin) at 1 uM relative to control; values are per cent of control
[16] = target: Proto-oncogene tyrosine-protein kinase Src (Homo sapiens) (UniProt P12931); assay: Inhibition of SRC (unknown origin) at 1 uM relative to control; values are per cent of control
[17] = target: Rho-associated protein kinase 2 (Homo sapiens) (UniProt O75116); assay: Inhibition of ROCK2 (unknown origin) at 1 uM relative to control; values are per cent of control
[18] = target: Aurora kinase A (Homo sapiens) (UniProt O14965); assay: Inhibition of AURKA (unknown origin) at 1 uM relative to control; values are per cent of control
[19] = target: Mast/stem cell growth factor receptor Kit (Homo sapiens) (UniProt P10721); assay: Inhibition of KIT (unknown origin) at 1 uM relative to control; values are per cent of control
[20] = Aqueous solubility of the compound at pH 6.7; format: physicochemical
[21] = tested on: Tyrosine-protein kinase ABL1 (Homo sapiens), P00519 [T315I]; assay: Inhibition of breakpoint cluster region-Abelson tyrosine kinase T315I mutant (unknown origin) at 1 uM relative to control; values are per cent of control
[22] = target: Serine/threonine-protein kinase PLK3 (Homo sapiens) (UniProt Q9H4B4); assay: Inhibition of PLK3 (unknown origin) at 1 uM relative to control; values are per cent of control
[23] = target: Serine/threonine-protein kinase B-raf (Homo sapiens) (UniProt P15056); assay: Inhibition of BRAF (unknown origin) at 1 uM relative to control; values are per cent of control
[24] = target: Angiopoietin-1 receptor (Homo sapiens) (UniProt Q02763); assay: Inhibition of TIE2 (unknown origin) at 1 uM relative to control; values are per cent of control
[25] = target: Serine/threonine-protein kinase PAK 1 (Homo sapiens) (UniProt Q13153); assay: Inhibition of PAK1 (unknown origin) at 1 uM relative to control; values are per cent of control
[26] = target: 3-phosphoinositide-dependent protein kinase 1 (Homo sapiens) (UniProt O15530); assay: Inhibition of PDPK1 (unknown origin) at 1 uM relative to control; values are per cent of control
[27] = target: Cyclin-dependent kinase 2 (Homo sapiens) (UniProt P24941); assay: Inhibition of CDK2 (unknown origin) at 1 uM relative to control; values are per cent of control
[28] = target: Phosphatidylinositol 4,5-bisphosphate 3-kinase catalytic subunit alpha isoform (Homo sapiens) (UniProt P42336); assay: Inhibition of PI3KCA (unknown origin) at 1 uM relative to control; values are per cent of control
[29] = target: Fibroblast growth factor receptor 2 (Homo sapiens) (UniProt P21802); assay: Inhibition of FGFR2 (unknown origin) at 1 uM relative to control; values are per cent of control
[30] = target: Platelet-derived growth factor receptor beta (Homo sapiens) (UniProt P09619); assay: Inhibition of PDGFRB (unknown origin) at 1 uM relative to control; values are per cent of control
[31] = target: Ribosomal protein S6 kinase alpha-3 (Homo sapiens) (UniProt P51812); assay: Inhibition of RSK2 (unknown origin) at 1 uM relative to control; values are per cent of control
[32] = target: Dual specificity mitogen-activated protein kinase kinase 2 (Homo sapiens) (UniProt P36507); assay: Inhibition of MEK2 (unknown origin) at 1 uM relative to control; values are per cent of control
[33] = target: Glycogen synthase kinase-3 beta (Homo sapiens) (UniProt P49841); assay: Inhibition of GSK3b (unknown origin) at 1 uM relative to control; values are per cent of control
[34] = target: cAMP-dependent protein kinase catalytic subunit alpha (Homo sapiens) (UniProt P17612); assay: Inhibition of PKAC-a (unknown origin) at 1 uM relative to control; values are per cent of control
[35] = target: Epidermal growth factor receptor (Homo sapiens) (UniProt P00533); assay: Inhibition of EGFR (unknown origin) at 1 uM relative to control; values are per cent of control
[36] = target: Focal adhesion kinase 1 (Homo sapiens) (UniProt Q05397); assay: Inhibition of FAK (unknown origin) at 1 uM relative to control; values are per cent of control
[37] = target: Mitogen-activated protein kinase 14 (Homo sapiens) (UniProt Q16539); assay: Inhibition of P38alpha (unknown origin) at 1 uM relative to control; values are per cent of control
[38] = target: Inhibitor of nuclear factor kappa-B kinase subunit alpha (Homo sapiens) (UniProt O15111); assay: Inhibition of IKK alpha (unknown origin) at 1 uM relative to control; values are per cent of control
Homo sapiens [39] = organism: Homo sapiens; assay: Inhibition of CDK11 (unknown origin) at 1 uM relative to control; values are per cent of control
[40] = Stability of the compound at 37 degC at pH 6.7 after 24 hrs by UPLC method; format: physicochemical; details: buffer, read-out: Stability
Outline: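 Stability followed by UPLC over 24 h at 37 °C, pH 6.7.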

[41] = target: Hepatocyte growth factor receptor (Homo sapiens) (UniProt P08581); assay: Inhibition of MET (unknown origin) at 1 uM relative to control; values are per cent of control
[42] = target: Receptor-type tyrosine-protein kinase FLT3 (Homo sapiens) (UniProt P36888); assay: Inhibition of FLT3 (unknown origin) at 1 uM relative to control; values are per cent of control
[43] = target: Serine/threonine-protein kinase PLK1 (Homo sapiens) (UniProt P53350); assay: Inhibition of PLK1 (unknown origin) at 1 uM relative to control; values are per cent of control
K562 = assay: cells; details: Homo sapiens
cells [44] = details: Mus musculus, BaF3, 48 h; remark: listed apart in the source
BaF3 = assay: Cytotoxicity against mouse BA/F3 cells transfected with Bcr-Abl T315I mutant after 48 hrs by XTT assay

Sequence of Focal adhesion kinase 1 (Homo sapiens) (Q05397 2-1052 limits assumed): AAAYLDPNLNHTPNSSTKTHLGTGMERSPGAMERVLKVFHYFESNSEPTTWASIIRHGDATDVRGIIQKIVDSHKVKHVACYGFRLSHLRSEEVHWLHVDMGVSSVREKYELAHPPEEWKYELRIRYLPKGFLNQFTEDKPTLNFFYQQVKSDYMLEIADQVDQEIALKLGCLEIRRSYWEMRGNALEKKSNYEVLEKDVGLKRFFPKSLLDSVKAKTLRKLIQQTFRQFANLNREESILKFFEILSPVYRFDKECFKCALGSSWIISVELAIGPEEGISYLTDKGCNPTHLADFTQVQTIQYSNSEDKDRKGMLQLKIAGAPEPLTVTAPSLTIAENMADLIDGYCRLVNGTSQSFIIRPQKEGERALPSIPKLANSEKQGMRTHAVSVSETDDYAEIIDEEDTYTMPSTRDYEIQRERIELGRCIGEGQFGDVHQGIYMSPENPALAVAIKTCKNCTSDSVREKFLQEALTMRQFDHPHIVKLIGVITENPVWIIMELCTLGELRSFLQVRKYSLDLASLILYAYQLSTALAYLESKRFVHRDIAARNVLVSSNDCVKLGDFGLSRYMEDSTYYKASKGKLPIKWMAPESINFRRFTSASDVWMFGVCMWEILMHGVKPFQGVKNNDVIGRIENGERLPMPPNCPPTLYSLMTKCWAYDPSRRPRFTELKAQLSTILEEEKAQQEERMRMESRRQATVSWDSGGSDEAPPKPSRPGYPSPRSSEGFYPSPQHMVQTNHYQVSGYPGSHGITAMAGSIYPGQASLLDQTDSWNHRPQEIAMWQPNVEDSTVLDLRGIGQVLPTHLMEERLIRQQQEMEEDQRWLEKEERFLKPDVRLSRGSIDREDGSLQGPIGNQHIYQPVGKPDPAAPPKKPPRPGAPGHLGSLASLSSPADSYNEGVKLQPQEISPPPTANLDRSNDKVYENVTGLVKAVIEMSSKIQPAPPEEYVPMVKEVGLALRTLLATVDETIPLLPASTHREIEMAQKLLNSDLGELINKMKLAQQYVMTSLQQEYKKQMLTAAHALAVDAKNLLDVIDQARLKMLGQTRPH
Sequence of Proto-oncogene tyrosine-protein kinase Src (Homo sapiens) (P12931 2-536 limits assumed): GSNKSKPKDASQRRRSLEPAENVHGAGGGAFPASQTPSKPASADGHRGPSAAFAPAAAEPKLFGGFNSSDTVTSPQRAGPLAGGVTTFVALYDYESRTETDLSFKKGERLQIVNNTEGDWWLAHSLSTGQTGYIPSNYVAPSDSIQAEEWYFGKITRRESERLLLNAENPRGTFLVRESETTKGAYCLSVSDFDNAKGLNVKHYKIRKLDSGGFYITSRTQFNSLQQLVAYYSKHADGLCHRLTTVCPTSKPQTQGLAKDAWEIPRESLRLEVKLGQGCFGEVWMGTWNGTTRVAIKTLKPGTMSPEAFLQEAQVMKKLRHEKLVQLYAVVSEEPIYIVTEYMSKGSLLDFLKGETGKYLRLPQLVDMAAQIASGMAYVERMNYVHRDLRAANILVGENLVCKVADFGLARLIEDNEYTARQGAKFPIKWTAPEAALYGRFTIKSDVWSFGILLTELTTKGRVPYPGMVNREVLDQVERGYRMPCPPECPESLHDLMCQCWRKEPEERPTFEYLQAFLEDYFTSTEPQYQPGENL
Sequence of Receptor-type tyrosine-protein kinase FLT3 (Homo sapiens) (P36888 whole entry): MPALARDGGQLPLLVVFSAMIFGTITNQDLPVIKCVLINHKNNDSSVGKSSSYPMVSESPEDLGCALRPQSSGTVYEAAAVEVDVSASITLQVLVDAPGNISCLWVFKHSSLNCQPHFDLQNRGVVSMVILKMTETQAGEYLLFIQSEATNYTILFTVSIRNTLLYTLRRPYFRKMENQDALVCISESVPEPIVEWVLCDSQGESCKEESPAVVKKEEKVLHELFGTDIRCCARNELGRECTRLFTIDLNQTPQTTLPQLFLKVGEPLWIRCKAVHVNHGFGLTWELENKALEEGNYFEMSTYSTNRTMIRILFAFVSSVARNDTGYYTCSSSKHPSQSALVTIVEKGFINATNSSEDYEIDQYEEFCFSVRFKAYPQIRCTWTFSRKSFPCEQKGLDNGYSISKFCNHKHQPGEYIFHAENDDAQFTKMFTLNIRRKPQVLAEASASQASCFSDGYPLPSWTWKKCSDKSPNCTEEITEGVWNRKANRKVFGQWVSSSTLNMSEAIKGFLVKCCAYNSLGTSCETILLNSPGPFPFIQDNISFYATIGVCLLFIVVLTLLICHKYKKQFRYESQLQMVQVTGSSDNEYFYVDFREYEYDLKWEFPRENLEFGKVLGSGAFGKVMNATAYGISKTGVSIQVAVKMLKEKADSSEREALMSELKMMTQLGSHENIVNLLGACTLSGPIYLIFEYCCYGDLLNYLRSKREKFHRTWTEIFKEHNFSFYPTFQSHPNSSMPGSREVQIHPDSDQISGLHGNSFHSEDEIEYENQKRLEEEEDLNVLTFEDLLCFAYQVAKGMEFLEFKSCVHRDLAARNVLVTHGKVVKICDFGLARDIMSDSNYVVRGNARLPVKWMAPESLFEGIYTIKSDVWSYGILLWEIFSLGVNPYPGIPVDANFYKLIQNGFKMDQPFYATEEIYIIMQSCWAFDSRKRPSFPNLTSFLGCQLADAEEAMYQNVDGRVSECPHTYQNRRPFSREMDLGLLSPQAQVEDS
Sequence of Fibroblast growth factor receptor 2 (Homo sapiens) (P21802 22-821 limits assumed): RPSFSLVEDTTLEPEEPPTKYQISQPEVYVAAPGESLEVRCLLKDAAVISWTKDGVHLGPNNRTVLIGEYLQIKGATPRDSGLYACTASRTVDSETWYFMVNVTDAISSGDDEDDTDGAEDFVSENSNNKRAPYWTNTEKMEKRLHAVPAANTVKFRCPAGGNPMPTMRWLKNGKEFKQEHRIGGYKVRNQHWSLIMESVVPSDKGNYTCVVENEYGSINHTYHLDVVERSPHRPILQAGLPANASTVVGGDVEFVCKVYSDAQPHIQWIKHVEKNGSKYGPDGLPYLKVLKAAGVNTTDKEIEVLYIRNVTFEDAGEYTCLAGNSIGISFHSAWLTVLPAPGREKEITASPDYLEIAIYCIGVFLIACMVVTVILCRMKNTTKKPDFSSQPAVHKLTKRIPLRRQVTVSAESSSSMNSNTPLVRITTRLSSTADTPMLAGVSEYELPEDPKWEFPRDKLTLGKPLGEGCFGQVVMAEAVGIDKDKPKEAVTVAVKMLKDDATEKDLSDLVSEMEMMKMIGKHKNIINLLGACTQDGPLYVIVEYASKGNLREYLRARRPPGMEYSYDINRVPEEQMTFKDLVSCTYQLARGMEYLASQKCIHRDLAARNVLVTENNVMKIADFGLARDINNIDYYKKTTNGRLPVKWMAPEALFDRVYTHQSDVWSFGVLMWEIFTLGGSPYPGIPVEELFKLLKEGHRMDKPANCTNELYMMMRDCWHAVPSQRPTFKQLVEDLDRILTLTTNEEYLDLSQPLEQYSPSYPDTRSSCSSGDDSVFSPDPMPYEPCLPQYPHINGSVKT
Sequence of Vascular endothelial growth factor receptor 2 (Homo sapiens) (P35968 whole entry): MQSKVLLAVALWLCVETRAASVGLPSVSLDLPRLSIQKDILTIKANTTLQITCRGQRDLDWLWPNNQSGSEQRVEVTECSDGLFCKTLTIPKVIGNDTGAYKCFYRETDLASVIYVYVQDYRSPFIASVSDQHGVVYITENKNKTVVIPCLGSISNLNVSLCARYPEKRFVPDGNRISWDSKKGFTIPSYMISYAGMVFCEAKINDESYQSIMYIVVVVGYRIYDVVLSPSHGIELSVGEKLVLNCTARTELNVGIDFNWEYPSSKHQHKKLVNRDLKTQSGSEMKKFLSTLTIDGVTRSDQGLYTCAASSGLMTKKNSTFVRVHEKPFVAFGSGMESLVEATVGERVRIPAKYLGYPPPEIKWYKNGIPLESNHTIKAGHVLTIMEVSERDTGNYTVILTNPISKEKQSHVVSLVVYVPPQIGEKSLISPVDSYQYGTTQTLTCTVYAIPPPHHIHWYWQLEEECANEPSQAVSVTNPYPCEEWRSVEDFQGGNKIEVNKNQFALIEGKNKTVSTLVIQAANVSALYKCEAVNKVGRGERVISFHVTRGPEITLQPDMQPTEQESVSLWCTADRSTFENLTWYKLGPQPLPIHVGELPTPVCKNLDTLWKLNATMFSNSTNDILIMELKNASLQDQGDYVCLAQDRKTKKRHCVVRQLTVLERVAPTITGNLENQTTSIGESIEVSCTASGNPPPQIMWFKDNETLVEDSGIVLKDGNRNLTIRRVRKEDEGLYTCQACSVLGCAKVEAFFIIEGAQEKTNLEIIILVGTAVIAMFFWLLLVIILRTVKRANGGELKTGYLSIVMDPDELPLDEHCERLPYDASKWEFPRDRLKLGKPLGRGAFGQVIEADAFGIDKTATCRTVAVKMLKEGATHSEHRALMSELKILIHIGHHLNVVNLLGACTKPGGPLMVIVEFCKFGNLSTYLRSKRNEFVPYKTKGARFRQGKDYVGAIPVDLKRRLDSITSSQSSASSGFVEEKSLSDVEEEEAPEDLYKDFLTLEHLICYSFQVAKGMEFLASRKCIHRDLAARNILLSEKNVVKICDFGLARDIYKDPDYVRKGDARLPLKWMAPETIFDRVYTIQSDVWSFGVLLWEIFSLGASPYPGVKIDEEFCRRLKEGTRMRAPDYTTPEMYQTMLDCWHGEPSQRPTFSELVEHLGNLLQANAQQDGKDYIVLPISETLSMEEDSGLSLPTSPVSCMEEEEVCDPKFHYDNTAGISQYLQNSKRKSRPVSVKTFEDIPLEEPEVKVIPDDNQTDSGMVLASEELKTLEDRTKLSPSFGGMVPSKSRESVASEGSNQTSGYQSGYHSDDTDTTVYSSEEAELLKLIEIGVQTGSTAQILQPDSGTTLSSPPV
Sequence of Serine/threonine-protein kinase pim-1 (Homo sapiens) (P11309 whole entry, looked up): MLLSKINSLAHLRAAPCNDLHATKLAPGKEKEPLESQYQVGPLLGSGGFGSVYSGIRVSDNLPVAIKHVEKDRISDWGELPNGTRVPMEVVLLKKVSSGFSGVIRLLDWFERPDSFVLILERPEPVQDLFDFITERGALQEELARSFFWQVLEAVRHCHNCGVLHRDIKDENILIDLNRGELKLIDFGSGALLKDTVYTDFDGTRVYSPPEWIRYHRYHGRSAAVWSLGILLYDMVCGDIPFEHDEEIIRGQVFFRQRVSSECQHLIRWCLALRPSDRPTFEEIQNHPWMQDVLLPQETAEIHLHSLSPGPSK

Structure (SMILES): CCNC(=O)Nc1nc2ccc(C(=O)N3CCN(C)CC3)cc2[nH]1
- IC50 [1]: > 100000 nM

Structure (SMILES): CCOc1ccccc1-c1ccc2nc(NC(=O)NCCN3CCNCC3)sc2c1
- IC50 (cells [2]): 870 nM
- IC50 (cells [3]): 110 nM

Structure (SMILES): CCOc1ccccc1-c1ccc2nc(NC(=O)NCCN3CCOCC3)sc2c1
- IC50 (cells [2]): 1090 nM
- IC50 (cells [3]): 210 nM

Structure (SMILES): CCNC(=O)Nc1nc2ccc(-c3ccccc3OC)cc2s1
- residual activity [4]: 100%
- IC50 (cells [2]): 2140 nM
- residual activity [5]: 100%
- residual activity [6]: 100%
- residual activity [7]: 100%
- residual activity [8]: 67%
- residual activity (Homo sapiens [9]): 5%
- residual activity [10]: 100%
- IC50 [1]: 0.11 nM
- IC50 (cells [3]): 3570 nM
- residual activity [11]: 79%
- residual activity [12]: 100%
- residual activity [13]: 4.5%
- residual activity [14]: 100%
- residual activity [15]: 98%
- residual activity [16]: 72%
- residual activity [17]: 100%
- residual activity [18]: 100%
- residual activity [19]: 79%
- solubility [20]: 0.0227 µg/mL (≈ 0.0693 µM)
- residual activity [21]: 4.5%
- residual activity [22]: 87%
- residual activity [23]: 100%
- residual activity [24]: 100%
- residual activity [25]: 93%
- residual activity [26]: 67%
- residual activity [27]: 100%
- residual activity [28]: 100%
- residual activity [29]: 100%
- residual activity [30]: 16%
- residual activity [31]: 58%
- residual activity [32]: 100%
- residual activity [33]: 100%
- residual activity [34]: 100%
- residual activity [35]: 100%
- residual activity [36]: 100%
- residual activity [37]: 100%
- residual activity [38]: 100%
- residual activity (Homo sapiens [39]): 100%
- remaining at 24 h [40]: 100%
- residual activity [41]: 100%
- residual activity [42]: 94%
- residual activity [43]: 100%

Structure (SMILES): COc1ccccc1-c1ccc2nc(NC(=O)NCCN3CCOCC3)sc2c1
- IC50 (cells [2]): 290 nM
- IC50 (cells [3]): 100 nM
- inhibition (BaF3): Dose-dependent effect

Structure (SMILES): COC(=O)Nc1nc2ccc(C(=O)c3cccs3)cc2[nH]1 [NOCODAZOLE]
- IC50 [1]: 640 nM

Structure (SMILES): COc1ccccc1-c1ccc2nc(NC(=O)NCCN3CCN(C)CC3)sc2c1
- IC50 (cells [2]): 78 nM
- IC50 (K562): 420 nM
- IC50 (cells [3]): 46 nM
- IC50 (cells [44]): > 10000 nM
- solubility [20]: 2240 µg/mL (≈ 5260 µM)
- remaining at 24 h [40]: 99.7%

Structure (SMILES): CCc1ccccc1-c1ccc2nc(NC(=O)NCCN(C)C)sc2c1
- IC50 (cells [2]): 410 nM
- IC50 (cells [3]): 310 nM

The remaining lines, values ahead:

- IC50 [1]: > 100000 nM
Structure (SMILES): CCNC(=O)Nc1nc2ccc(C(=O)Nc3ccncc3)cc2[nH]1

- IC50 (cells [2]): 290 nM
- IC50 (cells [3]): 82 nM
Structure (SMILES): COc1ccccc1-c1ccc2nc(NC(=O)NCCCO)sc2c1

- IC50 (cells [2]): 560 nM
- IC50 (cells [3]): 120 nM
Structure (SMILES): CCOc1ccccc1-c1ccc2nc(NC(=O)NCCCO)sc2c1

- IC50 (cells [2]): 1350 nM
- IC50 (cells [3]): 180 nM
Structure (SMILES): CCOc1ccccc1-c1ccc2nc(NC(=O)NCCO)sc2c1

- IC50 (cells [2]): 4790 nM
- IC50 (K562): 170 nM
- IC50 (cells [3]): 92 nM
- IC50 (cells [44]): > 10000 nM
Structure (SMILES): Cc1ccc(NC(=O)c2ccc(CN3CCN(C)CC3)cc2)cc1Nc1nccc(-c2cccnc2)n1 [IMATINIB]

- IC50 (cells [2]): 140 nM
- IC50 (K562): 120 nM
- IC50 (cells [3]): 89 nM
- IC50 (cells [44]): > 10000 nM
- solubility [20]: 7.49 µg/mL (≈ 21.8 µM)
- remaining at 24 h [40]: 100%
Structure (SMILES): COc1ccccc1-c1ccc2nc(NC(=O)NCCO)sc2c1

- IC50 (cells [2]): 1440 nM
- IC50 (cells [3]): 280 nM
Structure (SMILES): CCc1ccccc1-c1ccc2nc(NC(=O)NCCN3CCOCC3)sc2c1
